# Screening results: PubChem, The Scripps Research Institute Molecular Screening Center
# A selection: hits, their analogues and other compounds. The true share with any hit is near 1.8%.
# NOD2 RIPK2 PPI: inhibitors of human NOD2-RIPK2 interaction; actives 0.38% (n = 360,000); inhibition, % at 4.98 µM; CHO BLA complementation NOD2-RIPK2, CCF4 ratio; in the data active means inhibition above about 21%
# MC4R barr agon: agonists of human melanocortin 4 receptor (MC4R) beta-arrestin; actives 0.98% (n = 360,000); activation, % at 8.9 µM; U2OS MC4R beta-arrestin complementation, luminescence; percent of melanotan II response, DMSO zero; P32245;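 active means activation above a per-plate cutoff, the mean activation of sample wells on that plate plus 3 SD, cut at about 8% in these data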
# TLR4-MyD88 BLA: blocks binding of human TLR4 to MyD88; actives 0.18% (n = 200,000); inhibition, % at 8.4 µM; O00206+Q99836; HeLa CL3-4 TLR4/MyD88 BLA complementation, FRET ratio; AID 861; in the data active means inhibition above about 25%
# TLR9-MyD88 inh: blocks human TLR9 binding to MyD88; inhibition, % at 4.98 µM; CHO BLA complementation TLR9-MyD88, CCF4 FRET ratio; actives 0.21% (n = 340,000); Q9NR96+Q99836;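 active means inhibition above the mean over all tested compounds plus 3 SD, cut at about 21% in these data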
# Target sequence (Q99836 whole entry, looked up): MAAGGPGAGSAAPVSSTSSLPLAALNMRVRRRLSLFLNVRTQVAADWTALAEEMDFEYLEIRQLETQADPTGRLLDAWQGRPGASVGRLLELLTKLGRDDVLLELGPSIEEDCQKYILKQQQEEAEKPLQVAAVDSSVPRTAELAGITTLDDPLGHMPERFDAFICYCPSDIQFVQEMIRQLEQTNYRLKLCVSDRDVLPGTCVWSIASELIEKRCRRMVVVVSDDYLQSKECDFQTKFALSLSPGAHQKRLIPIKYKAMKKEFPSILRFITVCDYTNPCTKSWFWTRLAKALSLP
# Target sequence (Q9NR96 whole entry, looked up): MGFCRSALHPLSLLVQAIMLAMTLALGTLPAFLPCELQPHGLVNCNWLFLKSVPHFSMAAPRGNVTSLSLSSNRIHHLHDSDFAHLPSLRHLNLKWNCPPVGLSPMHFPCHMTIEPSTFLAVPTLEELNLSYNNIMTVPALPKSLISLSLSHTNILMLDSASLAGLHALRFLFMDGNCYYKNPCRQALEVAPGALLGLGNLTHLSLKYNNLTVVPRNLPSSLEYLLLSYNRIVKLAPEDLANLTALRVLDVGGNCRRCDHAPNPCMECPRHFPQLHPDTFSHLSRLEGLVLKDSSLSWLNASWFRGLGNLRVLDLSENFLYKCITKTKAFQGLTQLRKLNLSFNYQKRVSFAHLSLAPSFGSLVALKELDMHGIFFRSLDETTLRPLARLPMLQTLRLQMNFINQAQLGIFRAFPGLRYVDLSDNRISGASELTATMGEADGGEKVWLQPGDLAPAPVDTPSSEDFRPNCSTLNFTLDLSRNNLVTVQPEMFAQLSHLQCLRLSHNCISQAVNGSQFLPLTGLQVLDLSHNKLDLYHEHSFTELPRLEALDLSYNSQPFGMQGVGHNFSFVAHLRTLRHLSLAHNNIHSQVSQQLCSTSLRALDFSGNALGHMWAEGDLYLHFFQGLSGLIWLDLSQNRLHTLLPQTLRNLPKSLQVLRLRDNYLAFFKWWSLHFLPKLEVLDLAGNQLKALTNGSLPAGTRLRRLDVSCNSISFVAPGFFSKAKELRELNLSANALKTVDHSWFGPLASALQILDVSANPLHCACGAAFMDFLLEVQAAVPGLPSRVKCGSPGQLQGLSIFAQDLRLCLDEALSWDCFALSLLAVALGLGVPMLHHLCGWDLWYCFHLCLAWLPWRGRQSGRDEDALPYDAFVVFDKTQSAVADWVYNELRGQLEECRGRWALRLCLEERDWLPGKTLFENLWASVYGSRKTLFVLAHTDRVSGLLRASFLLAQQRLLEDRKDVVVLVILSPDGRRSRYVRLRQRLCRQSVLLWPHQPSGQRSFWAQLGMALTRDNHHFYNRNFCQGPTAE
# MC4R antagonist: blocks human MC4R cAMP signaling; P32245; MC4R-expressing cells, MTII-stimulated cAMP, LANCE TR-FRET; inhibition, % at 6.5 µM; actives 0.48% (n = 360,000);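 active means inhibition above its plate's cutoff, the mean of tested wells on that plate plus 3 SD, cut at about 29% in these data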
#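 Material: human MC4R-expressing U2OS cells. Probe or stimulus: Melanotan II challenge. Dosing: 6.5 µM single dose. Times: 30-min compound, 1-h challenge, 1-h detection, room temperature. Technique: TR-FRET with Eu-cAMP and labeled anti-cAMP, 671 nm. Replication: singlicate.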
# MC4R barr conf: human MC4R beta-arrestin agonism confirmation | shares compounds with MC4R barr agon | activation, % at 8.9 µM | U2OS MC4R beta-arrestin recruitment, luminescence; scaled DMSO 0%, Melanotan II 100% | actives 31% (n = 2,400);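 active means mean activation across replicates above the hit cutoff set in the earlier primary screen, cut at about 8% in these data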
# MOR DOR agonist: OPRM1-OPRD1 heterodimer agonism counter-screen | shares compounds with MC4R barr agon | U2OS PathHunter beta-arrestin, beta-gal luminescence; percent of deltorphin B response, DMSO zero | activation, % at 9.2 µM | actives 5.8% (n = 2,400);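 active means mean activation across replicates exceeds the hit threshold derived in the earlier primary screen, cut at about 18% in these data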
# Numbers stand for hits; 0 = inactive; - = no result shown; ! = a repeat was not active.
SMILES,NOD2 RIPK2 PPI,MC4R barr agon,TLR4-MyD88 BLA,TLR9-MyD88 inh,MC4R antagonist,MC4R barr conf,MOR DOR agonist
CC(C)(C)OC(=O)N[C@@H](Cc1ccccc1)c1nnc(S(=O)(=O)Cc2ccccc2)o1,-,-,0,-,-,-,-
CN(C)c1cccc(CNC(=O)c2ccc3nc([C@@H]4O[C@H](CO)[C@H](O)[C@H](O)[C@H]4O)[nH]c3c2)c1,0,0,-,-,0,-,-
CCCCCCCCCn1c2c(c(=N)c3c1CCC3)CCC2,0,0,0,0,0,-,-
Cc1ccsc1-c1ccnc(-n2cccc2)n1,0,0,0,0,0,-,-
C=CCn1c(SCC(=O)NC(=O)NCc2ccco2)nc2sc(C)c(C)c2c1=O,0,11,0,0,0,10,0
Cc1ccccc1/C=N/n1c(-c2cc(-c3ccccc3)n[nH]2)n[nH]c1=S,0,13,-,0,0,0,0
Cc1ccccc1OCC(=O)N=Nc1c(O)n(C)c2ccccc12,0,18,-,0,0,0,0
COc1cc(OC)c(-c2cc(C(=O)O)ccc2OC)c(OC)c1,0,0,0,0,0,-,-
COc1ccc(O)c(C(=O)/C=C/c2cc3ccccc3o2)c1,0,0,0,0,0,-,-
CCN(C[C@H]1N[C@@](C)(C(=O)OC)[C@H]2C(=O)N(Cc3ccccc3)C(=O)[C@@H]12)C(=O)Nc1ccc(C)cc1,0,0,-,0,0,-,-
C=CCNc1sc(C(=O)c2ccccc2)c(N)c1C#N,0,0,0,0,0,-,-
Fc1ccc(-c2nnsc2Sc2ccccn2)cc1,0,12,0,0,0,0,0
CCOC(=O)c1ccc(Cl)c(NC(=O)c2ccc(-c3ccccc3)cc2)c1,0,13,0,0,0,0,0
COc1ccc(C(=O)Cc2nnc(C)s2)cc1,0,0,0,0,0,-,-
O=C1/C(=C\c2ccc([N+](=O)[O-])cc2)CCc2ccccc21,0,0,0,0,0,-,-
N=C(N)c1ccc(N=Nc2c(O)ccc3c2[nH]c2ccccc23)cc1,0,10.0,-,0,0,10,0
CCOc1ccc(CC2S/C(=N/N=C/c3ccco3)NC2=O)cc1 (centres undefined),0,13.6,0,0,0,0,0
Cc1cc(Cl)ccc1OCc1nnc(-c2ccccc2C)o1,0,0,-,0,0,-,-
COc1ccc(Cn2c(C)nc3c(c2=O)c2nc4ccccc4nc2n3Cc2ccco2)cc1,0,11,-,0,0,0,0
COc1cc(C#N)c(NC(=O)CN2CCN(CCO)CC2)cc1OC,0,0,0,0,0,-,-
COc1ccc(CNC(=O)COC(=O)c2cc3ccccc3cc2O)cc1OC,0,14,-,0,0,0,0
O=C(/C=C/c1cc2ccccc2o1)c1ccccc1O,0,15,-,0,0,0,0
CCCCCNC(=O)C(C#N)c1nc2ccccc2nc1N1CCCC1 (centres undefined),0,0,0,0,0,-,-
CCOC(=O)c1ccc(-c2ccc(/C=C(\C#N)C(=O)NCc3cccs3)o2)cc1,0,39,0,0,0,27,0
Clc1ccc(-n2ncc3c(NCc4ccc5c(c4)OCO5)ncnc32)cc1,0,10.2,0,0,0,0,0
SMILES,NOD2 RIPK2 PPI,MC4R barr agon,TLR4-MyD88 BLA,TLR9-MyD88 inh,MC4R antagonist,MC4R barr conf,MOR DOR agonist
c1ccc(-c2csc(Nc3nc(N4CCOCC4)nc(N4CCOCC4)n3)n2)cc1,0,14,0,0,0,11,0
Cc1ccnc(Nc2nc(-c3ccc(O)cc3O)cs2)c1,0,18,-,0,0,13,0
COc1ccc(Br)c(C(=O)N2CCN(S(=O)(=O)c3cccs3)CC2)c1,0,0,-,0,0,-,-
CCOC(=O)C(C)Sc1nc2c(c(-c3cccs3)c1C#N)CCC2 (centres undefined),0,0,0,0,0,-,-
COc1ccc(CC(=O)Nc2ccc(-c3noc(-c4ccccc4OC)n3)cc2)cc1,0,16,0,0,0,24,0
COc1cccc(CNC(=O)c2ccc(Cl)c(NC3=NC4CS(=O)(=O)CC4S3)c2)c1 (centres undefined),0,0,-,0,0,-,-
N/C(Cc1cccc2ccccc12)=N\OC(=O)c1ccc(Br)o1,-,-,0,-,-,-,-
COc1ccc(-c2noc(N3CCC(C(=O)Nc4ccccc4Cl)CC3)n2)cc1,0,0,-,0,0,-,-
Cc1c(O)c2c(=O)n(-c3ccccc3)c(-c3ccccc3)cc2oc1=O,0,0,0,0,0,-,-
Cn1c(O)c(N=NC(=O)Cn2c(C(F)(F)F)nc3ccccc32)c2ccccc21,0,0,0,0,0,-,-
CC(NS(=O)(=O)c1cccc(Cl)c1)C(=O)Nc1ccc(-c2nc3ccccc3s2)cc1 (centres undefined),0,16.2,0,0,0,9.9,0
CCc1nc(N)c(C#N)c(-c2ccc(F)cc2)c1C,0,0,0,0,0,-,-
CN(C)c1ccc(NC(=O)/C=C/c2c(Cl)cccc2Cl)cc1,0,10,0,0,0,0,0
Cc1cc(SCc2cc(=O)[nH]c3ccccc23)nc2ccccc12,0,12,0,0,0,0,0
N#Cc1ccccc1N/C=C/C(=O)c1ccc(Cl)cc1,0,12.6,-,-,0,0,0
Cc1ccc(OCC(=O)OCC(=O)c2ccccc2)cc1C,0,0,-,0,0,-,-
CC(=O)Nc1cc(-c2cccnc2)cn2c(-c3ccc(F)cc3)cnc12,0,41.9,-,-,0,43.7,0
CCc1cc2c(=O)nc3n(c2s1)Cc1ccccc1/C3=C(/O)c1cccc([N+](=O)[O-])c1,0,0,0,0,0,-,-
CCOC(=O)C1=C(c2ccccc2)NC(=O)NC1c1ccc(OC)cc1OC (centres undefined),0,0,-,0,0,-,-
CCC(c1ccccc1)c1nnc(NC(=O)c2ccco2)s1 (centres undefined),0,0,-,-,0,-,-
Cc1ccc(S(=O)(=O)N2CCN(CCNC(=O)C(=O)Nc3ccc(F)cc3)CC2)cc1,0,13.8,-,0,0,0,0
Cc1cc(=O)oc2cc(OCC(O)Cn3ccnc3)ccc12 (centres undefined),0,0,-,0,0,-,-
c1cncc(CNc2nc(-c3cccnc3)nc3ccccc23)c1,0,0,-,0,0,-,-
CC(=O)Nc1ccc(S(=O)(=O)Nc2ccccc2C(=O)N2CCCC2)cc1,0,0,-,0,0,-,-
Cc1ccc(C(C(=O)NC2CCCCC2)N(C(=O)Cc2c[nH]c3ccccc23)c2ccccc2)o1 (centres undefined),0,12,0,0,0,0,0
